# Compounds with a hit are over-represented: about 2.2% of the library has one in this group of screens.
# Neddyl block = cullin neddylation inhibition; P61081+Q13564; 360,000 compounds, 0.58% hits; inhibition, % at 25 µM; AID 651699; TR-FRET cullin neddylation, biochemical; in the data active = inhibition above about 36%
# Target sequence (P61081 whole entry, looked up): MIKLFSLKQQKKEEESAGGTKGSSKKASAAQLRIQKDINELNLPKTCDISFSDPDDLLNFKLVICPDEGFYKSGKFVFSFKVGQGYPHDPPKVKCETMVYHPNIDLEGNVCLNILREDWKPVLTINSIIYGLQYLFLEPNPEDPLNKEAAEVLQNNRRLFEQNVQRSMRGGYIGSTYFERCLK
# Target sequence (Q13564 whole entry, looked up): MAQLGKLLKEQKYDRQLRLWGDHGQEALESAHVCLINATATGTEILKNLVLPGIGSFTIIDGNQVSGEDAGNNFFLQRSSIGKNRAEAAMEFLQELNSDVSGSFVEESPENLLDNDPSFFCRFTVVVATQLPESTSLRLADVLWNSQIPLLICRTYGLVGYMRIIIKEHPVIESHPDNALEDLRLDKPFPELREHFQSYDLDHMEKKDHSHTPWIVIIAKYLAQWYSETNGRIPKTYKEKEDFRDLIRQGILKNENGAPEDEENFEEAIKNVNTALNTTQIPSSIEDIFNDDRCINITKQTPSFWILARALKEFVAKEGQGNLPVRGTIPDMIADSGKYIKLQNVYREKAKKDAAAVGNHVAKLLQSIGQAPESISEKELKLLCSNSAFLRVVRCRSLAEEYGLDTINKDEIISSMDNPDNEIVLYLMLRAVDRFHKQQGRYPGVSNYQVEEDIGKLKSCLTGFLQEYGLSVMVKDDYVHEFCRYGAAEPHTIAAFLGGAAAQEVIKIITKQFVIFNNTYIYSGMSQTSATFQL
# PfM18AAP inh-1 = blocks P. falciparum M18 aspartyl aminopeptidase | inhibition, % at 7.35 µM | recombinant PfM18AAP, H-Glu-NHMec fluorogenic cleavage | 290,000 compounds, 1.2% hits;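 active = inhibition above the campaign mean inhibition over all tested compounds plus 3 SD, cut at about 28% in these data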;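 note: 0% = plate median of test compound wells and 100% = 2 mM ZnCl2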
# HKDC1 inh = blocks human hexokinase HKDC1 activity. AID 493160. Q2TB90. inhibition, % at 20 µM. 340,000 compounds, 0.16% hits. recombinant HKDC1, G6PDH/diaphorase resazurin coupled fluorescence;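 active = inhibition above about 35% when tested at 20 µM, limit read from the data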;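 note: plate controls were DMSO wells with enzyme for no effect and DMSO wells lacking enzyme for full effect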
#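 Test system: Recombinant HKDC1 (HK5) hexokinase enzyme, produced in-house | Input: HKDC1 at 5 µg/mL | Buffer or medium: Tris pH 8.0 buffer with MgCl2, Tween-20, BSA, BME | Schedule: 90 min reaction incubation at room temperature, dark | Technique: Resazurin-to-resorufin fluorescence via G6PDH and diaphorase coupling, 525/613 nm | Controls: DMSO wells with and without enzyme mix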
# PfGluPho inh = PfG6PD (Plasmodium falciparum) enzyme inhibition; PfGluPho enzyme, NADPH resazurin-diaphorase fluorescence; AID 504690; 350,000 compounds, 0.78% hits; inhibition, % at 20 µM;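 active = inhibition reaching at least a set limit at 20 µM in the primary screen, cut at about 59% in these data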;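 note: 0% = DMSO wells with substrate and 100% = DMSO wells lacking glucose-6-phosphate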
# PfM18AAP inh-2 = PfM18AAP inhibition, confirmation | recombinant PfM18AAP, H-Glu-NHMec fluorogenic cleavage | inhibition, % at 7.35 µM | shares compounds with PfM18AAP inh-1 | 2,400 compounds, 28% hits;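 active = mean inhibition over replicate wells above the hit cutoff set for the earlier primary screen, cut at about 29% in these data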;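 note: 0% = median of test compound wells and 100% = 2 mM ZnCl2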
# CTSL1 confirm = Cathepsin L (human) inhibition, confirmation. shares compounds with PfM18AAP inh-1. purified cathepsin L1, Z-Leu-Arg-MCA fluorescence. inhibition, % at 5.96 µM. 2,400 tested, under 10 active. AID 2178;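 active = average inhibition across replicates above the hit cutoff set in the earlier primary screen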;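 note: 0% = median of test compound wells and 100% = Z-Phe-Ala-diazomethylketone 1 µM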
# * hit, by the source's call; . = no result given.
SMILES,Neddyl block,PfM18AAP inh-1,HKDC1 inh,PfGluPho inh,PfM18AAP inh-2,CTSL1 confirm
CCOC(=O)C1C(=O)C=C(c2cccs2)CC1c1ccccc1 (stereo unspecified),-17.9,55.8*,-11.0,11.4,-43.0,-1.5
Cc1cc(C)c(S(=O)(=O)Nc2ccc(O)c(Sc3ncn[nH]3)c2)cc1C,1.2,52.2*,3.3,31.5,22.0,1.9
Cc1cc(NS(=O)(=O)c2ccccc2)cc(Cl)c1O,-0.9,67.0*,2.1,24.0,-55.9,-4.5
COc1ccc(-n2cc(-c3ccc(OC)c(OC)c3)[nH]c2=S)cc1,0.4,40.6*,-3.2,55.5,4.2,9.5
Cc1[nH]nc2c1C(c1cc(Br)cs1)C(C#N)=C(N)O2 (stereo unspecified),-26.1,71.7*,7.0,-11.0,62.2*,-0.4
O=C(c1ccc(Cl)cc1)c1c[nH]c(C(=O)NNc2cccc(Cl)n2)c1,1.6,51.0*,-2.9,-7.9,35.8*,-5.7
Cc1cc(NC(=O)c2ccc3[nH]c(C)c(C)c3c2)ccn1,21.7,3.0,-4.1,46.0,.,.
CCOc1ccc2c(c1)S/C(=C\c1cccs1)C(=O)N2,30.3,34.3*,-3.3,-22.1,-33.5,-1.4
Nc1ncnc2c1ncn2[C@@H]1O[C@H](CNS(=O)(=O)C2CC2)[C@@H](O)[C@H]1O,10.3,.,-4.8,3.4,.,.
COc1cccc2c(SCC(=O)N/N=C/c3ccc(O)cc3O)cc(C)nc12,23.3,15.0,-24.7,-28.8,.,.
COC(=O)Cc1c(C)nc2nc(-c3ccc(OC)cc3)[nH]n2c1=O,.,-5.0,-1.5,10.1,.,.
COc1ccccc1Cn1c(=S)[nH]c2cc(C(=O)N3CC(C)CC(C)C3)ccc2c1=O (stereo unspecified),-29.4,.,.,-4.3,.,.
O=C(c1ccc(-c2ccc([N+](=O)[O-])cc2Cl)o1)N1CCOCC1,-7.0,38.5*,-10.7,3.1,-19.8,4.4
COc1ccc(Cl)cc1-c1nc(SCC(=O)NCC2CCCO2)n[nH]1 (stereo unspecified),2.2,.,-4.0,26.4,.,.
CC1(C)CC(=O)N(c2ccc(Cl)c(Cl)c2)C(=O)C1,-4.9,3.0,-1.9,-1.0,.,.
Nc1c(OS(=O)(=O)c2ccccc2)cccc1OS(=O)(=O)c1ccccc1,1.6,.,.,-8.5,.,.
COc1ccc(S(=O)(=O)Nc2cccc3ccc(O)cc23)cc1,-16.2,.,-1.0,4.3,.,.
O=C(O)c1ccccc1O,28.9,4.4,-2.6,-1.9,.,.
N#Cc1cc(-c2ccccc2)nc(NN)n1,-10.1,42.6*,-0.9,-16.1,30.6*,6.5
Cc1ccc2[nH]c3c(c2c1)CCc1cn[nH]c1-3,18.8,33.1*,20.1,40.1,-20.6,4.7
S=c1nc(C2CCCCC2)n(-c2ccccc2)[nH]1,1.6,34.7*,-2.5,55.3,2.8,-3.7
CSCCC(NC(=O)COc1ccccc1)C(=O)N1CCN(C(C)=O)CC1 (stereo unspecified),2.9,-3.7,-5.8,5.5,.,.
COc1ccc(CN(CCNC(=O)CCCCC(=O)NCCN(Cc2ccc(OC)cc2)C(C)C)C(C)C)cc1,10.3,.,-7.3,-5.0,.,.
O=C(Nc1nc(-c2ccccn2)cs1)Nc1ccc(F)cc1F,5.8,48.0*,-4.3,56.7,0.3,2.0
O=C(C1CC=CCC1)N1CCCCCC1 (stereo unspecified),11.2,.,.,-3.1,.,.
SMILES,Neddyl block,PfM18AAP inh-1,HKDC1 inh,PfGluPho inh,PfM18AAP inh-2,CTSL1 confirm
N#Cc1ccc(OCC(O)CN2CCN(c3ncc(C(F)(F)F)cc3Cl)CC2)cc1 (stereo unspecified),-2.9,1.2,4.1,8.3,.,.
CCOC(=O)N1CCN(c2ccc(O)cc2)CC1,1.5,38.8*,-6.5,42.0,-9.7,3.6
CC1CN(Cc2nc3c(c(=O)n(C)c(=O)n3C)n2Cc2ccccc2)CC(C)O1 (stereo unspecified),4.2,55.4*,-4.3,-0.6,-55.1,1.2
COc1ccc(-c2csc(NC(=O)CSc3ncn[nH]3)n2)cc1OC,-2.5,66.2*,-0.2,7.1,48.7*,0.1
COc1ccc(-c2ncccc2O)cc1,.,-4.7,1.4,-5.1,.,.
Cc1ccc(CCN2CCN=C2Nc2ccccc2)cc1,-0.7,.,-5.4,-24.0,.,.
COCCCNC(=S)N/N=C/c1ccc(O)cc1O,9.3,35.8*,-38.9,-5.8,7.0,-0.2
Cc1ccc(C(=O)N2CCN(C)CC2)cc1S(=O)(=O)N1CCCCCC1,-1.2,-4.0,-2.0,-2.4,.,.
O=C(NNc1nc2ccccc2nc1C(F)(F)F)c1ccccc1,-9.5,34.3*,-8.1,2.8,-3.2,1.1
COc1cc(CN2CC(=O)N(c3cccc(Cl)c3C)C2=S)cc(OC)c1OC,-17.7,0.3,-3.4,19.6,.,.
Cc1ccc(S(=O)(=O)NNc2nnc(C)c(=O)[nH]2)cc1,5.2,73.9*,9.2,23.1,39.3*,-5.2
COc1cc(/C=N/NC(=O)c2ccc(CSc3nc4ccccc4[nH]3)cc2)ccc1O,17.6,-6.4,-10.2,20.4,.,.
Cc1cc(C)c(S(=O)(=O)Nc2ccc(O)c(Sc3ncn[nH]3)c2)c(C)c1,-0.5,48.9*,15.6,52.4,13.9,0.2
CC(C)Cn1c2ccccc2c2cc(C(=O)O)ccc21,9.9,55.0*,-11.8,-10.8,-42.6,1.0
S=c1nc(C2COc3ccccc3O2)[nH][nH]1 (stereo unspecified),-4.2,35.4*,-11.9,13.1,26.1,2.3
S=c1[nH]nc(Cc2cccc3ccccc23)n1-c1ccccc1,-2.5,2.6,0.0,18.9,.,.
Cn1c(-c2cccc3ccccc23)n[nH]c1=S,-1.5,37.0*,-14.9,17.8,-11.8,-6.7
CCN(CC(=O)Nc1ccc2c(c1)OCCO2)C(=O)c1ccc(CS(C)(=O)=O)cc1,0.1,.,0.8,-6.2,.,.
O=C(C1CC1)N1CCN(c2ccc(O)cc2)CC1,12.4,43.1*,0.1,41.4,-31.6,-2.4
Cc1ccc(-n2c(O)c(/C=N/n3cnnc3)c3ccccc3c2=O)cc1,.,71.0*,1.9,-17.4,64.0*,-1.9
NNc1nc2ccccc2nc1C(F)(F)F,9.9,-8.0,9.5,46.5,.,.
c1ccc2c(c1)ccc1ccccc12,-4.4,.,-5.9,14.0,.,.
COc1ccc(/C=N/Nc2nonc2N)cc1,-28.0,32.4*,-10.8,-2.1,-30.2,-2.3
CC(=O)c1c(C)[nH]c(C(=O)Nc2ccc(Cl)cc2)c1C,1.6,0.3,3.4,7.1,.,.
O=C(NC1CCCCCCC1)c1ccc2c(c1)OCO2,-1.0,2.1,0.4,8.3,.,.
COc1ccc(/C=C2/SC(=O)N(CCNC(=O)C3CC(=O)N(Cc4ccccc4)C3)C2=O)cc1 (stereo unspecified),-39.0,.,.,5.1,.,.
COC(=O)c1cc(C(=O)Nn2cnnc2)cc([N+](=O)[O-])c1,-27.4,62.7*,-4.6,-4.5,72.7*,1.4
Oc1ccc(CCNc2c3ccccc3nc3ccccc23)cc1O,-30.1,74.0*,10.9,45.7,64.1*,-1.9
COc1cccc(N(C(=O)c2snc(C(N)=O)c2N)C(C(=O)NCC2CCCO2)c2ccc(C)o2)c1 (stereo unspecified),27.0,4.0,-3.8,3.9,.,.

# Compound activity (PubChem BioAssay)
